Consider 19 compounds from ChEMBL document CHEMBL1139869, “Design and synthesis of novel quinolinone-3-aminoamides and their alpha-lipoic acid adducts as antioxidant and anti-inflammatory agents” (2007).

Active and inactive are the calls of the source. The rule behind the calls is not given here.

A short description of experiment [1]: Antioxidant activity assessed as DPPH reducing activity at 0.1 mM after 60 mins. It counts as functional. The arrangement: scale not given: the % may be the effect or the level left. The essentials:
(§1)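 DPPH in absolute ethanol was mixed with an equal volume of compound in ethanol (0.1 or 0.5 mM); ethanol served as control. Absorbance at 517 nm was read after 20 and 60 min at room temperature. At least triplicate.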

Experiment [2] deals with T1, Seed linoleate 13S-lipoxygenase-1 (Glycine max) (UniProt P08170).
T1 sequence (whole entry): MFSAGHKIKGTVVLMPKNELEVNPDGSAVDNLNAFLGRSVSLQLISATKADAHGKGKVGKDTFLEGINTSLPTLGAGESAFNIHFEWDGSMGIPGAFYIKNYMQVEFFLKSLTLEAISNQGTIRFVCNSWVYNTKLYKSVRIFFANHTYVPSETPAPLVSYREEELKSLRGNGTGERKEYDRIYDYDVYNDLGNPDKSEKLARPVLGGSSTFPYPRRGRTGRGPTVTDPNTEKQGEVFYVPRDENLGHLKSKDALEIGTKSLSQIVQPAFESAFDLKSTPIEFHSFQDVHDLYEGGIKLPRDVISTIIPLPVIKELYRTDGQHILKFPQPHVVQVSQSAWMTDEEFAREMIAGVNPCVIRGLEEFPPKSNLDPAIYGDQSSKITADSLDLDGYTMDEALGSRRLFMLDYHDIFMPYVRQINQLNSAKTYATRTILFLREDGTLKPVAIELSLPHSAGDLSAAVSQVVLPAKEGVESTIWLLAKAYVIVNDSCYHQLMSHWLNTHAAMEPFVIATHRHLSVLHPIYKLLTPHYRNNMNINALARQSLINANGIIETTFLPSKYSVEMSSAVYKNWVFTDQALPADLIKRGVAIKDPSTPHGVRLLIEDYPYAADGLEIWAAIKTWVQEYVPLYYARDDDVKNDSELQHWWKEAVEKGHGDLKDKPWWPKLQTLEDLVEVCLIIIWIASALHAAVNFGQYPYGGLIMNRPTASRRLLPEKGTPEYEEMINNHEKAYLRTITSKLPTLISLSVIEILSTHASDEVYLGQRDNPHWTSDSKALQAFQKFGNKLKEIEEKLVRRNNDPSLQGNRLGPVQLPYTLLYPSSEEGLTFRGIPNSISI
As to the kind of experiment: Inhibition of soybean lipoxygenase at 0.1 mM. The procedure, abridged:
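Soybean lipoxygenase solution (1/9 × 10⁴ w/v in saline) was incubated at room temperature with sodium linoleate (0.1 mM) and compound dissolved in ethanol. UV absorbance-based read-out. At least triplicate.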

The nature of experiment [3]: Antioxidant activity assessed as DPPH reducing activity at 0.1 mM after 20 mins. Set-up: scale not given: the % may be the effect or the level left. The format is functional. The procedure, abridged: as §1
A short description of experiment [4]: Antioxidant activity assessed as DPPH reducing activity at 0.5 mM after 20 mins. Set-up: scale not given: the % may be the effect or the level left. The format is functional. The procedure, abridged:
as §1
For orientation: The DPPH test is a chemical assay of radical scavenging.

Experiment [5] in a line: Antioxidant activity assessed as DMSO hydroxyl radical scavenging activity at 0.1 mM. It counts as functional. The essentials: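 Hydroxyl radicals generated by Fe3+/ascorbic acid; reaction mix contained EDTA 0.1 mM, Fe3+ 167 µM, DMSO 33 mM and ascorbic acid 10 mM in 50 mM phosphate buffer pH 7.4, with test compound at 0.1 mM. Incubated 30 min at 37 °C, then stopped with trichloroacetic acid (17% w/v). Formaldehyde from DMSO oxidation was measured by the Nash method at 425 nm. At least triplicate.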

The nature of experiment [6]: Antioxidant activity assessed as DPPH reducing activity at 0.5 mM after 60 mins. The format is functional. The arrangement: scale not given: the % may be the effect or the level left. The procedure, abridged:
as §1

For experiment [7], the system named is Rattus norvegicus. The experiment can be described thus: Inhibition of carrageenan-induced Fischer 344 rat paw edema at 0.01 mmol/kg, ip. It counts as functional. The following applies: Fischer 344, ip. The essentials:
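Fischer 344 rats (150-200 g), both sexes, pregnant females excluded; 6-15 per group. Paw edema was induced by intradermal injection of 0.1 mL 2% carrageenin in water into the right hind paw. Compound at 0.01 mmol/kg, suspended in water with a few drops of Tween 80, was given ip at the same time. Rats were euthanized at 3.5 h. Injected minus uninjected paw weight was expressed as % inhibition versus water-treated controls. Mean of two experiments.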
(The carrageenan paw model is a standard test of acute inflammation.)

By inhibition is commonly meant the percentage by which the read-out fell short of the control. The term inhibition in vivo denotes the percentage by which the read-out fell short of the control.

In the case of `Cn1c(=O)c(C(=O)Nc2ccc(N)cc2)c(O)c2ccccc21`, the Activity in experiment [1] turned out to be 88.1%; in experiment [3] it was 90.2%; in experiment [4], 85.1%; in experiment [5] it was 20.7%; in experiment [6], 83.7%. This compound also registered an inhibition in experiment [2] of 50.8%. In experiment [7], this compound yielded an inhibition in vivo at 10 µmol/kg of 69.5%.
Consider `Cn1c(=O)c(C(=O)NCCCCCCN)c(O)c2ccccc21`, for which the Activity in experiment [1] came to 8.3%; in experiment [3] it was 3.1%; in experiment [4], 13.7%; in experiment [5], 59.3%; in experiment [6], 21.9%. Also, the inhibition in experiment [2] turned out to be 92.1%. Moreover, the inhibition in vivo at 10 µmol/kg in experiment [7] turned out to be 68.5%.
For the compound `Nc1ccc(NC(=O)c2c(O)c3ccccc3n(-c3ccccc3)c2=O)cc1`, the Activity in experiment [1] was 88.3%; in experiment [3], 89%; in experiment [4], 94.4%; in experiment [5] it was 10%; in experiment [6], 89.2%. In experiment [2], this compound yielded an inhibition of 58.9%. Also, the inhibition in vivo at 10 µmol/kg in experiment [7] came out at 56.4%.
Turning to `Cn1c(=O)c(C(=O)Nc2ccccc2N)c(O)c2ccccc21`, the Activity in experiment [1] came out at 13.5%; in experiment [3] it was 6%; in experiment [4] it was 28.8%; in experiment [5], 60.5%; in experiment [6], 41.4%. Besides, the inhibition in experiment [2] is 71.3%. In experiment [7], this compound displayed an inhibition in vivo at 10 µmol/kg of 85.3%.
With `CC(Cc1ccc(O)c(O)c1)C(C)Cc1ccc(O)c(O)c1` (stereo unspecified), the Activity in experiment [4] turned out to be 96.5%; in experiment [6], 98%.
As for `O=C(O)CCCCC1CCSS1` (stereo not drawn) [LIPOIC ACID, ALPHA], the Activity in experiment [1] amounted to 27.1%; in experiment [3], 20.3%; in experiment [4] it was 5.2%; in experiment [5], 38.6%; in experiment [6], 6.8%. This compound also gave an inhibition in experiment [2] of 29.1%. For the same compound, in experiment [7], the inhibition in vivo at 10 µmol/kg is 29.6%.
As to `COC(=O)c1c(O)c2ccccc2n(C)c1=O`, the Activity in experiment [1] came out at 7.4%; in experiment [3], 8.3%; in experiment [4], 17.5%; in experiment [5] it was 45%; in experiment [6] it was 18.4%. Also, in experiment [2], the inhibition amounted to 72.4%. In experiment [7], this compound displayed an inhibition in vivo at 10 µmol/kg of 58.8%.
For the compound `Cc1c(C)c2c(c(C)c1O)CCC(C)(C(=O)O)O2` (stereo unspecified), the Activity in experiment [5] amounted to 88.2%.
With `Cn1c(=O)c(C(=O)NCCN)c(O)c2ccccc21`, the Activity in experiment [1] was 11.5%; in experiment [3], 5.6%; in experiment [4], 20.9%; in experiment [5] it was 40.1%; in experiment [6], 37.1%. Besides, the inhibition in experiment [2] turned out to be 99.5%. In experiment [7], this compound registered an inhibition in vivo at 10 µmol/kg of 67%.
Regarding `O=C(CCCCC1CCSS1)NCCCCCCNC(=O)c1c(O)c2ccccc2n(-c2ccccc2)c1=O` (stereo unspecified), the Activity in experiment [1] was determined as 10.2%; in experiment [3], 6.2%; in experiment [4] it was 23.9%; in experiment [6], 29.5%. In experiment [2], this compound registered an inhibition of 64%. In addition, in experiment [5], the outcome was inactive. The compound further had an inhibition in vivo at 10 µmol/kg in experiment [7] of 50%.
For the compound `O=C(CCCCC1CCSS1)Nc1ccccc1NC(=O)c1c(O)c2ccccc2n(-c2ccccc2)c1=O` (stereo unspecified), the Activity in experiment [1] amounted to 16.1%; in experiment [3] it was 9.7%; in experiment [4], 11%; in experiment [6], 28.5%. In experiment [2], the inhibition was 100%. For the same compound, in experiment [5], the result was inactive. In experiment [7], this compound yielded an inhibition in vivo at 10 µmol/kg of 63%.
Consider `NCCCCCCNC(=O)c1c(O)c2ccccc2n(-c2ccccc2)c1=O`, for which the Activity was 17.5% in experiment [1]; 11.6% in experiment [3]; 19.3% in experiment [4]; 27.1% in experiment [5]; 28.1% in experiment [6]. Moreover, in experiment [2], the inhibition was 17.6%. Moreover, the inhibition in vivo at 10 µmol/kg in experiment [7] stood at 68.8%.
As for `COC(=O)c1c(O)c2ccccc2n(-c2ccccc2)c1=O`, the Activity in experiment [1] was 9.1%; in experiment [3], 9.1%; in experiment [4] it was 16.8%; in experiment [5], 95%; in experiment [6], 19.3%. The compound also returned an inhibition in experiment [2] of 100%. The same compound registered an inhibition in vivo at 10 µmol/kg in experiment [7] of 37.1%.
As for `Cn1c(=O)c(C(=O)NCCCCCCNC(=O)CCCCC2CCSS2)c(O)c2ccccc21` (stereo unspecified), the Activity is 13% in experiment [1]; 9.1% in experiment [3]; 28.4% in experiment [4]; 28.6% in experiment [5]; 38.8% in experiment [6]. For the same compound, the inhibition in experiment [2] turned out to be 79.1%. This compound registered an inhibition in vivo at 10 µmol/kg in experiment [7] of 53%.
On to `COc1ccc2c(c1)c(CC(=O)O)c(C)n2C(=O)c1ccc(Cl)cc1` [INDOMETHACIN], for which the inhibition in vivo at 10 µmol/kg in experiment [7] turned out to be 47%.
Consider `NCCNC(=O)c1c(O)c2ccccc2n(-c2ccccc2)c1=O`, for which the Activity is 10% in experiment [1]; 7.2% in experiment [3]; 1.4% in experiment [4]; 78.6% in experiment [5]; 7.9% in experiment [6]. The same compound showed an inhibition in experiment [2] of 82.3%. Also, the inhibition in vivo at 10 µmol/kg in experiment [7] is 68.1%.
As for `O=C(CCCCC1CCSS1)NCCNC(=O)c1c(O)c2ccccc2n(-c2ccccc2)c1=O` (stereo unspecified), the Activity in experiment [1] is 7.8%; in experiment [3] it was 6.4%; in experiment [5], 0%; in experiment [6] it was 14.1%. For the same compound, the outcome in experiment [2] and in experiment [4] was inactive. Besides, the inhibition in vivo at 10 µmol/kg in experiment [7] stood at 45.5%.
With `Nc1ccccc1NC(=O)c1c(O)c2ccccc2n(-c2ccccc2)c1=O`, the Activity in experiment [1] came to 16.3%; in experiment [3] it was 9.4%; in experiment [4], 21.3%; in experiment [5], 98%; in experiment [6], 34.7%. In addition, the result in experiment [2] was inactive. Besides, the inhibition in vivo at 10 µmol/kg in experiment [7] came to 48.5%.
For the compound `Cn1c(=O)c(C(=O)NCCNC(=O)CCCCC2CCSS2)c(O)c2ccccc21` (stereo unspecified), the Activity in experiment [1] amounted to 3.4%; in experiment [3], 10.9%; in experiment [4], 28.8%; in experiment [5], 67.9%; in experiment [6], 40.1%. The inhibition in experiment [2] was found to be 66.5%. The compound further gave an inhibition in vivo at 10 µmol/kg in experiment [7] of 48.2%.
